Assay results reported in ChEMBL document CHEMBL2016534 (ACS Med Chem Lett, 2011).
Values belong to the compound of their own block, whether it stands above or below them. Calls of active or inactive are those of the source. The calls are words filed in the database; no cut-off is given here.

What was measured:
[1] = molecular target: T1, Phosphatidylinositol 4,5-bisphosphate 3-kinase catalytic subunit delta isoform (Homo sapiens) (UniProt O00329); assay: Inhibition of PI3Kdelta
T1 sequence (whole entry): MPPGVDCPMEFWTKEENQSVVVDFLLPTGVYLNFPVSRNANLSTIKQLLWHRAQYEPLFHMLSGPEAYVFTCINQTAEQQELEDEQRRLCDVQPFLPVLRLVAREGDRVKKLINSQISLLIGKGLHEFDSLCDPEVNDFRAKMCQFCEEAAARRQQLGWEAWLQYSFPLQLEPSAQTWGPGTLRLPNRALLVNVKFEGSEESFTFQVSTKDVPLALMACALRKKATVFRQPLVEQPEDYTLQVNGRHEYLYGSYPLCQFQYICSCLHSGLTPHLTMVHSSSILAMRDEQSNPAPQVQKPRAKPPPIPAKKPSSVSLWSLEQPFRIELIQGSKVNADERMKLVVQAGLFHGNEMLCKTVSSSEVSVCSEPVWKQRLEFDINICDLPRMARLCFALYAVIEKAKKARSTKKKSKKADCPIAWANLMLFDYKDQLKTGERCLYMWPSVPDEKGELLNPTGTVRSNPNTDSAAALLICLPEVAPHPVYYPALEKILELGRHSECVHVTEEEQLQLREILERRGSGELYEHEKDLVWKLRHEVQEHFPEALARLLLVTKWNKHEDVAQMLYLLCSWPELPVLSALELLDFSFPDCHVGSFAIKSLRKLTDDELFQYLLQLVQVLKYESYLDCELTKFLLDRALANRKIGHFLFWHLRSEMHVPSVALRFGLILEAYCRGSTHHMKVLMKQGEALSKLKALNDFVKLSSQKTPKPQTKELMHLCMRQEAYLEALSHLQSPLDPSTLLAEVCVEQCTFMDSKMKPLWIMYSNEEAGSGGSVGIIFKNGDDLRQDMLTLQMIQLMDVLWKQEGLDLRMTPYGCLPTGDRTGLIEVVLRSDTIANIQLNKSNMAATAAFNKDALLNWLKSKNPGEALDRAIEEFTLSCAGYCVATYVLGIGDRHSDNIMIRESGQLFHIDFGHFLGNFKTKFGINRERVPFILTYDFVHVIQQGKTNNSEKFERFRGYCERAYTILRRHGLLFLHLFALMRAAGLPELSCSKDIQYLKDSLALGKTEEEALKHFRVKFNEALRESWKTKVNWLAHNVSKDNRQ

[2] = molecular target: T2, Phosphatidylinositol 4,5-bisphosphate 3-kinase catalytic subunit alpha isoform (Homo sapiens, UniProt P42336); assay: Inhibition of PI3Kalpha-mediated AKT phosphorylation at S473 by cell based assay
[3] = molecular target: T2, Phosphatidylinositol 4,5-bisphosphate 3-kinase catalytic subunit alpha isoform; assay: Inhibition of PI3Kalpha
[4] = molecular target: T3, Serine/threonine-protein kinase mTOR (Homo sapiens, UniProt P42345); assay: Inhibition of mTOR
[5] = Metabolic stability in human liver microsomes assessed as extraction ratio; assay type: ADME, Microsome; conditions: read-out: ERH
How it was run: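 Human liver microsome CLint scaled up with liver physiology parameters (mg HLM/g liver, g liver/kg body weight) to mL/min/kg. Predicted hepatic clearance (CLH, mL/min/kg) then calculated by the well-stirred model. Extraction ratio taken as predicted CLH divided by hepatic blood flow (QH).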

[6] = molecular target: T3, Serine/threonine-protein kinase mTOR; assay: Inhibition of mTOR at 1 uM
NCI-H460 = assay: Cytotoxicity against human NCI-H460 cells harboring PI3KCA mutation by MTT assay; assay type: functional, cell-based
NCI-H23 = assay: Cytotoxicity against human NCI-H23 cells harboring PTEN mutation by MTT assay; assay type: functional, cell-based
NCI-H1650 = assay: Cytotoxicity against PTEN deficient human NCI-H1650 cells by MTT assay; assay type: functional, cell-based
NCI-H1975 = assay: Cytotoxicity against human NCI-H1975 cells harboring PI3KCA mutation by MTT assay; assay type: functional, cell-based
[7] = Metabolic stability in rat liver microsomes assessed as extraction ratio; assay type: ADME, Microsome; conditions: read-out: ERH
MDR1 (human) = assay: Efflux ratio of permeability from basolateral to apical side to apical to basolateral side of dog RRCK cells expressing human MDR1; assay type: ADME, cell-based, Canis lupus familiaris, MDCKII-LE
[8] = Metabolic stability in mouse liver microsomes assessed as extraction ratio; assay type: ADME, Microsome; conditions: read-out: ERH
CYP3A4 = CYP3A4 (Homo sapiens, UniProt P08684); assay: Inhibition of CYP3A4 at 3 uM; assay type: ADME
CYP2C9 = CYP2C9 (Homo sapiens, UniProt P11712); assay: Inhibition of CYP2C9 at 3 uM; assay type: ADME
[9] = Drug excretion in bile duct cannulated rat urine; assay type: ADME; conditions: read-out: Drug excretion
[10] = Drug excretion in bile duct cannulated rat bile; assay type: ADME; conditions: read-out: Drug excretion
CYP2D6 = CYP2D6 (Homo sapiens, UniProt P10635); assay: Inhibition of CYP2D6 at 3 uM; assay type: ADME
CYP1A2 = molecular target: T4, CYP1A2 (Homo sapiens, UniProt P05177); assay: Inhibition of CYP1A2 at 3 uM; assay type: ADME
T4 sequence (P05177 whole entry): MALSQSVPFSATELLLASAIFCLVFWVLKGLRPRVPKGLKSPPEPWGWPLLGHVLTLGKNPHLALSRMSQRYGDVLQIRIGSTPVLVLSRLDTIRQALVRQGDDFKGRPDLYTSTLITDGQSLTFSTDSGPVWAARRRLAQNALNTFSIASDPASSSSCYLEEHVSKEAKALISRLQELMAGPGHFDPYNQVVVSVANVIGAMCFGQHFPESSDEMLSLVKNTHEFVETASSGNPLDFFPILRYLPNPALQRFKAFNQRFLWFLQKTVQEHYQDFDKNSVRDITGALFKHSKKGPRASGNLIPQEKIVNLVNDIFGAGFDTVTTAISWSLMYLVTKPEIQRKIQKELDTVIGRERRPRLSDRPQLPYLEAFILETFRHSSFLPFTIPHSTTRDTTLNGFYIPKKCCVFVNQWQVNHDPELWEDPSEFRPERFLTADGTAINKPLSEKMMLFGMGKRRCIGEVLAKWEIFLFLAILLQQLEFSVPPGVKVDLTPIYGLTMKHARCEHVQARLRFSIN

T2 sequence (P42336 whole entry, canonical isoform): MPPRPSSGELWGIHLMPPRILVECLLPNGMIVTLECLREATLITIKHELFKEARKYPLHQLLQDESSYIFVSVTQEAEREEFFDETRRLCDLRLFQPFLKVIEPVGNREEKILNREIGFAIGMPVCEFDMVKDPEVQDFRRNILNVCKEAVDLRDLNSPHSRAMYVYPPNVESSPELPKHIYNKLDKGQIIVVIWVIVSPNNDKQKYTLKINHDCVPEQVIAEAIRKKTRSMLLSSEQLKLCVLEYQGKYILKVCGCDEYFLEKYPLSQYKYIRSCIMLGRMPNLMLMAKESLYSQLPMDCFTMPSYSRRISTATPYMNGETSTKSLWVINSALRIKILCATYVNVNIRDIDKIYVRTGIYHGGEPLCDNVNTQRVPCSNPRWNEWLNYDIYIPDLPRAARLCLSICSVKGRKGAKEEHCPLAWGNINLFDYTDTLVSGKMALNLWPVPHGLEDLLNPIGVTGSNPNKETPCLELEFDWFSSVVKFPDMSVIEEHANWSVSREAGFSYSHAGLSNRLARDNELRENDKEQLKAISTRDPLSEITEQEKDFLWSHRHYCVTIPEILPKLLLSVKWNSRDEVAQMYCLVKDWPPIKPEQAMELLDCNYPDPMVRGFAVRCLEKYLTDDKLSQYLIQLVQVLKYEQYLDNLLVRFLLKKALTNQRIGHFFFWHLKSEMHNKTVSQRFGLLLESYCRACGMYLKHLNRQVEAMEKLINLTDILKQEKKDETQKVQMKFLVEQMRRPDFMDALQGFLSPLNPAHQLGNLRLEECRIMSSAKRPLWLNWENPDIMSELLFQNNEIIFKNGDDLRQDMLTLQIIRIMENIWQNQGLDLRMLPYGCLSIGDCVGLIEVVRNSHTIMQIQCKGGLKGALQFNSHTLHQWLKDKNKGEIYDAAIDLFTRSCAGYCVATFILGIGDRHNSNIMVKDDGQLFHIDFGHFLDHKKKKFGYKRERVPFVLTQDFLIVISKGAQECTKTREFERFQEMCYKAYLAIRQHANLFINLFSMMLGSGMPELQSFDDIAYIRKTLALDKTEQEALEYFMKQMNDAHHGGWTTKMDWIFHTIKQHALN
Sequence of CYP3A4 (P08684 whole entry): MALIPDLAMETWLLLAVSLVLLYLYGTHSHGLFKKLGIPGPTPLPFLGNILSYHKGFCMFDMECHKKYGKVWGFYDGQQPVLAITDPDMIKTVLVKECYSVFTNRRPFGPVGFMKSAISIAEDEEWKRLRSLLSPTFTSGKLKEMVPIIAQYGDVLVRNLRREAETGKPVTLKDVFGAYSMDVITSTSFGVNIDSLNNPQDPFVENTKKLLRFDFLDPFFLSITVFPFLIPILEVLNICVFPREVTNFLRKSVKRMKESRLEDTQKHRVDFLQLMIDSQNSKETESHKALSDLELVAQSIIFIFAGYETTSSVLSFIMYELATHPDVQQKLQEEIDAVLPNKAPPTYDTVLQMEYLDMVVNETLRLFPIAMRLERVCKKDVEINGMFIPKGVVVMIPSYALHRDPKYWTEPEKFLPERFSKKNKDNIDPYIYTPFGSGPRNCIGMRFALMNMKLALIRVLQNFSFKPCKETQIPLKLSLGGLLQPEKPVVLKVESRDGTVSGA
Sequence of CYP2C9 (P11712 whole entry): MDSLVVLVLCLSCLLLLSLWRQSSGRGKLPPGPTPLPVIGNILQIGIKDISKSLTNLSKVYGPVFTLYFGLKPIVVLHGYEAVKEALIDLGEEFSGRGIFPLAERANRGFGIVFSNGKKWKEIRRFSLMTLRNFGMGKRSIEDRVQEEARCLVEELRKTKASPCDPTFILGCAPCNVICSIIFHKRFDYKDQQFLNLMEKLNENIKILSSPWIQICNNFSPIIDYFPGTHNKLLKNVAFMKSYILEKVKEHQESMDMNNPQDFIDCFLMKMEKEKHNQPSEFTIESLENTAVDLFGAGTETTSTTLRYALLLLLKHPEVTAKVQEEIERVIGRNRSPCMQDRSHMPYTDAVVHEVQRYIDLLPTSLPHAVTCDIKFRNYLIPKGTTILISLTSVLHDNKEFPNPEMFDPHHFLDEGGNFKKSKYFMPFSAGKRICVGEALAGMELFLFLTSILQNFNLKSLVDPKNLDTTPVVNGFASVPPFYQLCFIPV
Sequence of CYP2D6 (P10635 whole entry): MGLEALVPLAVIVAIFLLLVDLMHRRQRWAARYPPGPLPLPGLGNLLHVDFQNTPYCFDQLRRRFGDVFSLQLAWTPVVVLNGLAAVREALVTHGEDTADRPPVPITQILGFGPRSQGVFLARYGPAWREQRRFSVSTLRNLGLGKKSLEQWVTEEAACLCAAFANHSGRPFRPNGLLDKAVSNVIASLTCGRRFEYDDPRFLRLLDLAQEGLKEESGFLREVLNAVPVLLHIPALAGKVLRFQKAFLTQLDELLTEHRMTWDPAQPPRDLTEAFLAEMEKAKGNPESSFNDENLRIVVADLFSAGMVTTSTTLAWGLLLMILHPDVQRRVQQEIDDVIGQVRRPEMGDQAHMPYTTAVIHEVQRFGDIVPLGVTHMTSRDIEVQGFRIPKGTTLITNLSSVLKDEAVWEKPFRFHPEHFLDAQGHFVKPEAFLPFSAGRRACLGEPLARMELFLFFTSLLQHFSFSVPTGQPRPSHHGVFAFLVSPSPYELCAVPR

Structure (SMILES): N#Cc1c(N2CCOCC2)sc(-c2nc[nH]n2)c1-c1ccc(Cl)cc1
IC50 [2]: 73 nM
Ki [3]: 1.7 nM
Ki [4]: 434 nM
hepatic extraction ratio [5]: 0.3

Structure (SMILES): Cc1nnc(-c2sc(N3CCOCC3)c(C#N)c2-c2ccc(Cl)cc2)o1
Ki [3]: 1280 nM

Structure (SMILES): N#Cc1c(N2CCOCC2)sc(-c2cc[nH]n2)c1-c1ccc(Cl)cc1
Ki [3]: 1.8 nM
hepatic extraction ratio [5]: 0.7

Structure (SMILES): N#Cc1c(N2CCOCC2)sc(C(N)=O)c1-c1ccc(Cl)cc1
IC50 [2]: 760 nM
Ki [3]: 13 nM
inhibition [6]: 47%

Structure (SMILES): N#Cc1c(N2CCOCC2)sc(-c2cn[nH]n2)c1-c1ccc(Cl)cc1
Ki [3]: 3 nM
hepatic extraction ratio [5]: 0.7

Structure (SMILES): N#Cc1c(N2CCOCC2)sc(C(=O)O)c1-c1ccc(Cl)cc1
Ki [3]: 230 nM

Structure (SMILES): N#Cc1c(N2CCOCC2)sc(-c2nnc[nH]2)c1-c1ccc(Cl)cc1Cl
IC50 [2]: 35 nM
hepatic extraction ratio [7]: 0.89
inhibition at 3 µM (CYP3A4): < 30%
inhibition at 3 µM (CYP2C9): < 30%
dose excreted [9]: < 1%
dose excreted [10]: < 1%
Ki [3]: 0.35 nM
efflux ratio (MDR1 (human)): 2.56
Ki [4]: 2470 nM
hepatic extraction ratio [8]: 0.88
hepatic extraction ratio [5]: 0.3
inhibition at 3 µM (CYP2D6): < 30%
inhibition at 3 µM (CYP1A2): < 30%

The next lines start with results.

inhibition [1]: Active
Structure (SMILES): N#Cc1ccc(-c2c(-c3ncn[nH]3)sc(N3CCOCC3)c2C#N)c(F)c1

Ki [3]: 175 nM
Structure (SMILES): N#Cc1c(N2CCOCC2)sc(-c2cn[nH]c2)c1-c1ccc(Cl)cc1

inhibition [1]: Active
Structure (SMILES): N#Cc1c(N2CCOCC2)sc(-c2ncn[nH]2)c1-c1ccc(Cl)cc1Cl
Activity (NCI-H460): Active
Activity (NCI-H23): Active
Activity (NCI-H1650): Active
Activity (NCI-H1975): Active

IC50 [2]: 79 nM
hepatic extraction ratio [7]: 0.529
Ki [3]: 0.6 nM
efflux ratio (MDR1 (human)): 2.6
Ki [4]: 1440 nM
hepatic extraction ratio [8]: 0.639
hepatic extraction ratio [5]: 0.35
Structure (SMILES): N#Cc1ccc(-c2c(-c3nnc[nH]3)sc(N3CCOCC3)c2C#N)c(F)c1
